DAGLB inhibitor – blocks human DAGLB lipase activity; Q8NCG7; HEK293T DAGLB membrane lysate, EnzChek fluorogenic substrate; inhibition, % at 5.17 µM; hit rate 0.059% among 340,000; AID 504411; in the data active = inhibition above about 34%;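 also: 0% = enzyme with vehicle and 100% = wells lacking enzyme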
TCR-CD3 inh – inhibitors of human TCR-CD3 interaction; inhibition, % at 9.4 µM; TAMRA-labeled TCR probe fluorescence, biochemical; hit rate 0.37% among 360,000; AID 651800; in the data active = inhibition above about 19%;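 also: recombinant mutant TCR 2C K166C tagged with TAMRA read by polarization; 0% = receptor in buffer alone and 100% = receptor with positive control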
SIAE inh – inhibitors of human sialic acid acetylesterase SIAE; Q9HAT2; SIAE FP-Rh probe binding, fluorescence polarization; inhibition, % at 9.66 µM; hit rate 0.69% among 370,000; AID 1053197;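 active = inhibition above a cutoff: mean of compounds within the control limits plus 3 SD of those, cut at about 17% in these data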;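 also: 0% = plate median of compound wells and 100% = probe without SIAE protein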
Target sequence (Q9HAT2 whole entry, looked up): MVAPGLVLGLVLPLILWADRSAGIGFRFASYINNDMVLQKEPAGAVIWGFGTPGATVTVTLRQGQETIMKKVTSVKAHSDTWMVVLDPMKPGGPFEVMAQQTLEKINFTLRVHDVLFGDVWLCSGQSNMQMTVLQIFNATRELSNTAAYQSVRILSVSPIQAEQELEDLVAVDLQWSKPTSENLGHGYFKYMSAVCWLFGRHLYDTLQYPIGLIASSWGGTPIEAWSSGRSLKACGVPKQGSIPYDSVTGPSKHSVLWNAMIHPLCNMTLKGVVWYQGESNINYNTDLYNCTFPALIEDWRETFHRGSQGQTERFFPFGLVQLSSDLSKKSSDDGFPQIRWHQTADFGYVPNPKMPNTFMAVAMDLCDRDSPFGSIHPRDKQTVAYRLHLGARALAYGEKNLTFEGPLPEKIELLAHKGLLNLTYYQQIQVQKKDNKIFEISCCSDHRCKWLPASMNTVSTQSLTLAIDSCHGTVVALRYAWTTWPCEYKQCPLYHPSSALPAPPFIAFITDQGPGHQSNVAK
mABHD4 FP – inhibitors of mouse ABHD4 | Q8VD66 | purified mABHD4, FP-Rh probe fluorescence polarization | inhibition, % at 8.92 µM | hit rate 0.54% among 370,000 | AID 720543;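 active = inhibition exceeding the mean over every tested compound plus 3 SD, cut at about 30% in these data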;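 also: 0% = plate median of compound wells and 100% = S159A mutant with DMSO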
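System: mouse ABHD4 enzyme, wild type / Medium: HEPES pH 7.0, NaCl, Pluronic buffer / Reagent: FP-Rh activity-based fluorescent probe / Control set: S159A mutant high control, sample median low control / Detection: fluorescence polarization with parallel and perpendicular emission, 525/598 nm / Schedule: 45 min + 60 min at 25 °C / Compound dosing: 8.92 µM, single dose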
HTRA1 inh – inhibitors of human serine peptidase HTRA1; Q92743; recombinant HTRA1, FP-rhodamine activity-based probe, fluorescence polarization; inhibition, % at 5.96 µM; hit rate 0.5% among 340,000; in the data active = inhibition above about 36%;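 also: 0% = enzyme with DMSO and 100% = wells lacking enzyme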
Numbers without * were called inactive; · = no result given; ! = repeats disagree. Most compounds without a hit are left out; they make up all but 1.5% or so of the library.

SMILES	DAGLB inhibitor	TCR-CD3 inh	SIAE inh	mABHD4 FP	HTRA1 inh
CN(C)c1ccc(NC(=O)c2sc(SCC(=O)Nc3nccs3)nc2N)cc1	6.2	4.7	24.4*	18.4	5.0
Cc1[nH]c2ccccc2c1/C=N/Nc1cccc(C(=O)O)c1	2.0	11.7	6.9	33.6*	17.6
O=[N+]([O-])c1cc2oc3c(c2c(C=NCc2ccncc2)c1O)CCCC3	19.3	·	·	·	49.6*
COc1ccc(NC(=S)NC(NC(=O)CCl)C(Cl)(Cl)Cl)c([N+](=O)[O-])c1 (configuration not stated)	6.6	·	·	·	41.8*
Cc1cc(N2CCNC[C@H]2C)ccc1N1CCS(=O)(=O)CC1	·	2.3	4.9	-3.4	·
COc1ccc(CC(=O)NNC(=S)NC(=O)c2cc(OC)c(OC)c(OC)c2)cc1	1.4	-0.3	1.1	5.4	3.0
Cc1[nH]n(-c2ccccc2)c(=O)c1-c1ccccc1	1.1	1.2	18.4*	11.8	-7.0
Cc1cc(-c2csc(NCc3ccccc3)n2)c(C)n1C	11.7	·	·	·	36.8*
COC(=O)C1=C(C)N(Cc2ccccc2C(F)(F)F)C(=NCc2cc(OC)c(OC)c(OC)c2)NC1c1ccccc1 (configuration not stated)	·	3.9	-0.9	4.5	·
O=C(O)c1ccc(-c2ccc(/C=N/Nc3ccc([N+](=O)[O-])cc3)o2)cc1	-7.6	-4.3	-12.7	32.3*	-2.6
CCCCCCCCN1C(=O)[C@@H](CC(=O)NCc2cccc3ccccc23)C[C@@]2(C(=O)OC)C1=C[C@H](C1CCCC1)O[C@@H]2C	·	2.7	7.2	-0.9	·
COc1cc(/C=C2/C(=O)c3cccc([N+](=O)[O-])c3C2=O)c(Br)cc1O	18.1	-6.8	-14.9	46.2*	29.6
Cc1ccc2cccc(NC3OC(=O)c4ccccc43)c2n1 (configuration not stated)	-1.3	9.8	19.1*	7.0	14.5
COc1cc(C(c2c(C(=O)O)[nH]c3ccccc23)c2c(C(=O)O)[nH]c3ccccc23)ccc1OCc1ccccc1	17.4	1.1	7.2	50.2*	20.3
O=C(NC1CCCC1)c1ccc2nc(-c3ccco3)c(-c3ccco3)nc2c1	10.7	·	·	·	58.2*
CC/C(=N\Nc1ccccc1[N+](=O)[O-])c1ccc(O)cc1	·	6.5	8.1	40.0*	·
Cc1oc2cc(O)ccc2c(=O)c1Oc1ccccc1	-1.5	-10.1	4.6	-7.9	7.1
CCOC(=O)C1CCN(C(=O)Nc2ccc3nc(-c4ccco4)c(-c4ccco4)nc3c2)CC1	5.2	·	·	·	44.8*
Cc1cc(C)cc(NC(=O)NC2CCN(S(=O)(=O)c3ccc(F)cc3)CC2)c1	·	·	4.0	1.1	·
Cc1ccc2nc(-c3ccncc3)c(NC3CCCC3)n2c1	3.1	-8.1	4.2	-2.8	-6.5
CCOC(=O)N1CCN(S(=O)(=O)c2ccc(C(=O)NNc3nc4cc(C)cc(C)c4s3)cc2)CC1	5.3	·	·	·	49.9*
CC(=O)c1c(N2CCOCC2)nc2ccc(Br)cc2c1-c1ccccc1	·	-4.9	19.4*	3.5	·
Oc1ccccc1-c1ccn[nH]1	-4.2	-2.9	-1.6	0.3	6.4
COc1cc(NC(=O)c2cnn3c(C)cc(C)nc23)cc(OC)c1OC	·	·	-1.2	5.5	·
O=C(OCc1cn([C@@H]2C[C@H](c3ccc(Cl)cc3)N(C(=O)c3cccs3)C[C@H]2O)nn1)c1ccccc1	-0.6	5.0	-2.2	-10.9	-36.6
Cn1cccc1C(=O)OCC(=O)NCc1ccc2c(c1)OCO2	1.9	25.7*	8.1	9.8	-6.3
CN1C[C@H](C(=O)N[C@]2(C)O[C@@]3(O)[C@@H]4CCCN4C(=O)[C@H](Cc4ccccc4)N3C2=O)CC2c3cccc4[nH]cc(c34)C[C@H]21 (some centres not stated)	3.1	5.3	21.3*!	4.7	6.6
OCCN(CCO)c1ccc(C(c2ccc(Cl)cc2)c2ccc(N(CCO)CCO)cc2Cl)c(Cl)c1	2.7	6.1	10.3	18.4	29.1
COc1ccc(Oc2coc3cc(OC(=O)c4cccs4)ccc3c2=O)cc1	1.8	2.5	-11.9	-7.7	51.1*
CCOC(=O)c1c(-c2ccccc2)csc1NC(=O)/C(C#N)=C/c1ccc(OC)c(OC)c1	0.1	4.4	-0.1	-5.0	-9.0
